For 14 compounds, IC50 and Concentration results are on record in ChEMBL document CHEMBL1133753, “6-N-Acyltriciribine analogues: structure-activity relationship between acyl carbon chain length and activity against HIV-1” (J Med Chem, 2000).

The structures appear in SMILES notation. A value given as a limit tells only on which side of the number the result lay.

Test [1] in a line: Antiviral activity against HSV-1 was determined using BSC-1 cells by an enzyme-linked immunosorbent assay (ELISA). Format: functional, cell-based. The settings on record: Cercopithecidae. Background: In an ELISA, binding on a coated surface is turned into a signal by an enzyme label.
Test [2] relates to HFF. The test can be described thus: Antiviral activity against HCMV was determined by plaque reduction assay using HFF cells. Format: functional, cell-based. The settings on record: Homo sapiens.
Test [3] has as its system HFF. Nature of the test: Visual cytotoxicity was scored on uninfected HFF cells. Type of test: functional, cell-based. The settings on record: Homo sapiens.
In test [4] the test system is CEM-SS. Nature of the test: Visual cytotoxicity was scored on CEM-SS cells. Format: functional, cell-based. The settings on record: Homo sapiens.
Test [5] can be described thus: (§1) Cytotoxicity measured as Inhibition of KB cell growth was assessed. Type of test: functional, cell-based. The settings on record: Homo sapiens.
Test [6] can be described thus: as §1. Format: cell-based. The settings on record: Homo sapiens. Put shortly:
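KB cells plated at 5000/well and incubated overnight at 37 °C. Compound added in triplicate at eight concentrations, then 48 h at 37 °C in CO₂ (two population doublings). Cells fixed with 95% ethanol, stained with 0.1% crystal violet, dye eluted with acidified ethanol and read at 570 nm. IC50 taken from linear regression of % inhibition vs log concentration.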

For test [7], the system named is CEM-SS. The test can be described thus: Intracellular phosphorylation (100 uM) in uninfected CEM-SS cells was studied after 24 hrs of Incubation. The settings on record: Homo sapiens. Format: functional, cell-based. In a few lines:
(§2)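 Uninfected cells grown in suspension with compound at the stated extracellular concentration for 5 or 24 h. Cells pelleted and washed in cold Puck's saline with glucose. Nucleotides extracted with 0.6 N TCA on ice, neutralized with freon/0.5 M triethylamine, then separated by reverse-phase C18 HPLC (formic acid pH 2.5 to 50% methanol gradient), UV 254/290 nm; peaks identified by electrospray MS in a separate run. TCN-P quantified against standards and converted to μM using 1.9 pL/cell.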

In test [8] the test system is CEM-SS. The test can be described thus: Intracellular phosphorylation (10 uM) in uninfected CEM-SS cells was studied. Type of test: functional, cell-based. The settings on record: Homo sapiens. In a few lines:
as §2

In test [9] the test system is CEM-SS. The test can be described thus: Intracellular phosphorylation (100 uM) studied, after 5 hrs of Incubation. Format: functional, cell-based. The settings on record: Homo sapiens. In a few lines:
as §2

Test [10] concerns CEM-SS. The test can be described thus: Intracellular phosphorylation (10 uM) in uninfected CEM-SS cells was studied after 24 hrs of Incubation. Type of test: functional, cell-based. The settings on record: Homo sapiens. In a few lines:
as §2

The species named for another test is Homo sapiens. The test can be described thus: Intracellular phosphorylation (100 uM) in uninfected AA2 cells was studied, after 5 hrs of Incubation. Format: functional, cell-based. Put shortly: as §2
The nature of test [11]: Antiviral activity was evaluated by RT (reverse transcriptase) activity in cells acutely infected with HIV-1.

Regarding `CN1N=C(NC(=O)c2ccccc2)c2cn(C3O[C@H](CO)[C@@H](O)[C@H]3O)c3ncnc1c23` (some centres undefined), the IC50 (in test [1]; in the test with HFF [2]; in the test with HFF [3]; with CEM-SS [4]; in test [5]) was greater than 100 µM in each case.

Regarding `CCCCCCCCCCCC(=O)NC1=NN(C)c2ncnc3c2c1cn3C1O[C@H](CO)[C@@H](O)[C@H]1O` (some centres undefined), the IC50 (commonly the point on the concentration scale where inhibition reaches its midpoint) in test [1] is 45 µM; with HFF [2] it was 12 µM; in the test with HFF [3], 21 µM; in the test with CEM-SS [4], 32 µM; in test [5], 75 µM.

Turning to `CCCCCC(=O)NC1=NN(C)c2ncnc3c2c1cn3C1O[C@H](CO)[C@@H](O)[C@H]1O` (some centres undefined), the IC50 in [1] is greater than 100 µM; with HFF [2], 8.8 µM; with HFF [3] it was 100 µM; in the test with CEM-SS [4], 45 µM; in test [5], 40 µM.

In the case of `CN1N=C(NC(=O)C(C)(C)C)c2cn(C3O[C@H](CO)[C@@H](O)[C@H]3O)c3ncnc1c23` (some centres undefined), the half-maximal inhibitory concentration (IC50) (in [1]; in the test on HFF [2]; with HFF [3]; with CEM-SS [4]; in test [5]) was greater than 100 µM in each case.

Turning to `CCC(=O)NC1=NN(C)c2ncnc3c2c1cn3C1O[C@H](CO)[C@@H](O)[C@H]1O` (some centres undefined), the IC50 in test [1] was greater than 100 µM; with HFF [2], 40 µM; in the test on HFF [3] it was 100 µM; in the test on CEM-SS [4], greater than 100 µM; in [6], greater than 100 µM.

Turning to `CCCCC(=O)NC1=NN(C)c2ncnc3c2c1cn3C1O[C@H](CO)[C@@H](O)[C@H]1O` (some centres undefined), the IC50 in test [1] is greater than 100 µM; in the test with HFF [2], 0.45 µM; with HFF [3], greater than 100 µM; in the test with CEM-SS [4] it was 32 µM; in test [5] it was 30 µM. In the test on CEM-SS [7], this compound came in with a Concentration of 710 µM.

For `CC(C)C(=O)NC1=NN(C)c2ncnc3c2c1cn3C1O[C@H](CO)[C@@H](O)[C@H]1O` (some centres undefined), the half-maximal inhibitory concentration (IC50) (in test [1]; with HFF [2]; with HFF [3]; with CEM-SS [4]; in [5]) was greater than 100 µM throughout.

With `CCCCCCCC(=O)NC1=NN(C)c2ncnc3c2c1cn3C1O[C@H](CO)[C@@H](O)[C@H]1O` (some centres undefined), the IC50 in test [1] was greater than 100 µM; in the test with HFF [2], 12 µM; with HFF [3] it was 21 µM; with CEM-SS [4], 32 µM; in test [5] it was 40 µM.

For the compound `CCCCCCCCC(=O)NC1=NN(C)c2ncnc3c2c1cn3C1O[C@H](CO)[C@@H](O)[C@H]1O` (some centres undefined), the IC50 in test [1] was greater than 100 µM; in the test with HFF [2], 12 µM; with HFF [3], 21 µM; in the test with CEM-SS [4], 32 µM; in test [5], 65 µM. The compound also had a Concentration in the test on CEM-SS [8] of 243 µM.

As to `CC(=O)NC1=NN(C)c2ncnc3c2c1cn3C1O[C@H](CO)[C@@H](O)[C@H]1O` (some centres undefined), the IC50 (in test [1]; in the test with HFF [2]; in the test with HFF [3]; with CEM-SS [4]; in test [5]) was greater than 100 µM throughout.

Turning to `CCCC(=O)NC1=NN(C)c2ncnc3c2c1cn3C1O[C@H](CO)[C@@H](O)[C@H]1O` (some centres undefined), the IC50 was greater than 100 µM in test [1]; 10 µM with HFF [2]; 100 µM in the test with HFF [3]; greater than 100 µM in the test with CEM-SS [4]; 100 µM in [5].

With `CCCCCCC(=O)NC1=NN(C)c2ncnc3c2c1cn3C1O[C@H](CO)[C@@H](O)[C@H]1O` (some centres undefined), the Concentration with CEM-SS [9] amounted to 850 µM; with CEM-SS [10], 225 µM; in the test listed under Homo sapiens it was 48 µM. The IC50 in test [1] is greater than 100 µM; in the test with HFF [2], 11 µM; in the test on HFF [3], 32 µM; in the test with CEM-SS [4], 32 µM; in [5], 30 µM.

Turning to `CCCCCCCCCC(=O)NC1=NN(C)c2ncnc3c2c1cn3C1O[C@H](CO)[C@@H](O)[C@H]1O` (some centres undefined), the IC50 in test [1] was greater than 100 µM; in the test with HFF [2], 12 µM; with HFF [3] it was 21 µM; in the test on CEM-SS [4], 32 µM; in test [5] it was 40 µM.

Regarding `CN1N=C(N)c2cn([C@@H]3O[C@H](COP(=O)(O)O)[C@@H](O)[C@H]3O)c3ncnc1c23` [TRICIRIBINE PHOSPHATE], the IC50 in test [1] is 20 µM; in test [11], 0.04 µM; with CEM-SS [4], greater than 1 µM; in test [5] it was 10 µM.
